Reference: ChEMBL document CHEMBL3108710, “Discovery of a novel class of dimeric Smac mimetics as potent IAP antagonists resulting in a clinical candidate for the treatment of cancer (AZD5582)” (J Med Chem, 2013)
In brackets after ≈: the same amount, converted by molar mass. Activity calls are given as the source filed them. No cut-off for these calls is given here.

Legend:
[1] = tested on: MDA-MB-231; experiment: Antiproliferative activity against human MDA-MB-231 cells assessed as growth inhibition after 48 hrs by Alamar Blue assay; format: functional; settings: MDA-MB-231, 48 h
[2] = target: T1, Baculoviral IAP repeat-containing protein 2 (Homo sapiens, UniProt Q13490); experiment: Binding affinity to cIAP1 in human MDA-MB-231 cells assessed as induction of protein degradation after 1 hr by ELISA; format: cell-based
[3] = AUC in Han Wistar rat at 0.2 mg/kg, iv by LC-MS/MS analysis; format: ADME, organism-based; parameters: dose 0.2 mg/kg, route intravenous; settings: plasma
In short: (§1)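 Rat PK after a single intravenous bolus. Parameters derived from plasma levels: total plasma clearance, steady-state volume of distribution, half-life and AUC.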

[4] = Elimination half life in Han Wistar rat at 0.2 mg/kg, iv by LC-MS/MS analysis; format: ADME, organism-based; parameters: dose 0.2 mg/kg, route intravenous; settings: in vivo, read-out: beta t1/2 (converted); in short: as §1
[5] = Volume of distribution at steady state in Han Wistar rat at 0.2 mg/kg, iv by LC-MS/MS analysis; format: ADME, organism-based; parameters: dose 0.2 mg/kg, route intravenous; settings: in vivo, read-out: Vdss; in short: as §1
[6] = Total plasma clearance in Han Wistar rat at 0.2 mg/kg, iv by LC-MS/MS analysis; format: ADME, organism-based; parameters: dose 0.2 mg/kg, route intravenous; in short: as §1
[7] = Fraction unbound in human plasma at 10 uM by equilibrium dialysis method; format: ADME, cell-free
[8] = Aqueous equilibrium solubility of compound in phosphate buffer at pH 7.4 after 24 hrs by HPLC-UV analysis; format: physicochemical
[9] = target: E3 ubiquitin-protein ligase XIAP (Homo sapiens, UniProt P98170); experiment: Displacement of AbuRPFK-5FAM from GST-tagged XIAP BIR3 domain (N252 to E350) (unknown origin) after 20 mins by fluorescence polarization assay
In short: (§2)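 Competitive fluorescence polarization binding assay. Measures displacement of a 5-carboxyfluorescein-tagged synthetic peptide from the AVPI groove of the isolated BIR domain.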

[10] = target: T1, Baculoviral IAP repeat-containing protein 2; experiment: Displacement of AbuRPFK-5FAM from GST-tagged cIAP1 BIR3 domain (L250 to G350) (unknown origin) after 20 mins by fluorescence polarization assay; in short: as §2

T1 sequence (Q13490 whole entry): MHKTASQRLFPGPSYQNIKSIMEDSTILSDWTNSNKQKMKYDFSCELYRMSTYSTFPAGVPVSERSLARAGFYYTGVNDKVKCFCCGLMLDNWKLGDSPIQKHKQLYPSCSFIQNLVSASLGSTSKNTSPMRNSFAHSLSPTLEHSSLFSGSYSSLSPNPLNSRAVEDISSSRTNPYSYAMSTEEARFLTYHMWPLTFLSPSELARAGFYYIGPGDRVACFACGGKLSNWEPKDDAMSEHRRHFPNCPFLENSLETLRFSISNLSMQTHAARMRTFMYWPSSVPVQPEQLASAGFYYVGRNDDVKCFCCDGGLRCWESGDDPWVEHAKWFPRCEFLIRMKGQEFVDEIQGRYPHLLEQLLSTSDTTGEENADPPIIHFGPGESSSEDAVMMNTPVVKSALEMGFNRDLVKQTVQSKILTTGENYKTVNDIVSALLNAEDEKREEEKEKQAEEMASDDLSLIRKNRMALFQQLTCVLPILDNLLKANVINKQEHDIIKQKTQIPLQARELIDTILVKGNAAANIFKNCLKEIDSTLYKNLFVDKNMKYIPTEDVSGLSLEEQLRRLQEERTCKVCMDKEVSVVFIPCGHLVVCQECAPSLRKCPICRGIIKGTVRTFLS
E3 ubiquitin-protein ligase XIAP, sequence (P98170 whole entry, the tested form may be a part): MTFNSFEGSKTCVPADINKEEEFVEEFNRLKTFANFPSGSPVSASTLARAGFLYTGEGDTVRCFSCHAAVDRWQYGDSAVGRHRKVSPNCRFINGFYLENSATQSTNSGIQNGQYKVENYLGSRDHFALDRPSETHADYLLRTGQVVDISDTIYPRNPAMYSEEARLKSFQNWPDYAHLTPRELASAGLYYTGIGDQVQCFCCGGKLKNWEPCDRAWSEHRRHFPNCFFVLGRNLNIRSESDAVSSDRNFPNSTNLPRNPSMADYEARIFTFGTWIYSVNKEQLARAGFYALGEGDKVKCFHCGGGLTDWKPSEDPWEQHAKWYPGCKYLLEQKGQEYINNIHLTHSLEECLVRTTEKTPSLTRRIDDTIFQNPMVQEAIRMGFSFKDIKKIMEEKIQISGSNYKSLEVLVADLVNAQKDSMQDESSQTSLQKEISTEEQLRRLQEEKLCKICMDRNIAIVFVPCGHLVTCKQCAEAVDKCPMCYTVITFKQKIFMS

SMILES | GI50 [1] | EC50 [2] | further results
CN[C@@H](C)C(=O)N[C@H](C(=O)N1CCC[C@H]1C(=O)N[C@H]1c2ccccc2C[C@@H]1OCC#CC#CCO[C@H]1Cc2ccccc2[C@@H]1NC(=O)[C@@H]1CCCN1C(=O)[C@@H](NC(=O)[C@H](C)NC)C1CCCCC1)C1CCCCC1 | < 0.1 nM | 0.2 nM | –
CN[C@@H](C)C(=O)N[C@H](C(=O)N1CCC[C@H]1C(=O)N[C@@H]1c2ccccc2CC[C@@H]1OCC#CC#CCO[C@H]1CCc2ccccc2[C@H]1NC(=O)[C@@H]1CCCN1C(=O)[C@@H](NC(=O)[C@H](C)NC)C(C)(C)C)C(C)(C)C | 97 nM | 4 nM | –
CN[C@@H](C)C(=O)N[C@H](C(=O)N1CCC[C@H]1C(=O)N[C@@H]1CCN(CC#CC#CCN2CC[C@@H](NC(=O)[C@@H]3CCCN3C(=O)[C@@H](NC(=O)[C@H](C)NC)C3CCCCC3)c3ccccc32)c2ccccc21)C1CCCCC1 | 0.1 nM | 0.2 nM | AUC [3]: 40 ng·h/mL; half-life [4]: 36 min; Vd [5]: 1.2 L/kg; clearance [6]: 68 mL/min/kg
CN[C@@H](C)C(=O)N[C@H](C(=O)N1CCC[C@H]1C(=O)N[C@H]1c2ccccc2C[C@H]1OCC#CC#CCO[C@@H]1Cc2ccccc2[C@@H]1NC(=O)[C@@H]1CCCN1C(=O)[C@@H](NC(=O)[C@H](C)NC)C1CCNCC1)C1CCNCC1 | > 370 nM | > 370 nM | –
CN[C@@H](C)C(=O)N[C@H](C(=O)N1[C@H](C(=O)N[C@H]2c3ccccc3C[C@H]2OCC#CC#CCO[C@@H]2Cc3ccccc3[C@@H]2NC(=O)[C@@H]2C[C@@H]3C[C@@H]3N2C(=O)[C@@H](NC(=O)[C@H](C)NC)C2CCCCC2)C[C@@H]2C[C@@H]21)C1CCCCC1 | 0.1 nM | 0.1 nM | fraction unbound at 10 µM [7]: < 0.01; solubility thermodynamic at 24 h [8]: 48 µM (≈ 49.9 µg/mL)
CN[C@@H](C)C(=O)N[C@H](C(=O)N1CSC[C@H]1C(=O)N[C@H]1c2ccccc2C[C@H]1OCC#CC#CCO[C@@H]1Cc2ccccc2[C@@H]1NC(=O)[C@@H]1CSCN1C(=O)[C@@H](NC(=O)[C@H](C)NC)C(C)(C)C)C(C)(C)C | 0.1 nM | 0.5 nM | fraction unbound at 10 µM [7]: 0.107; solubility thermodynamic at 24 h [8]: 268 µM (≈ 268 µg/mL)
CN[C@@H](C)C(=O)N[C@H](C(=O)N1CSC2(CC2)[C@H]1C(=O)N[C@H]1c2ccccc2C[C@H]1OCC#CC#CCO[C@@H]1Cc2ccccc2[C@@H]1NC(=O)[C@H]1N(C(=O)[C@@H](NC(=O)[C@H](C)NC)C2CCCCC2)CSC12CC2)C1CCCCC1 | < 0.1 nM | 0.6 nM | fraction unbound at 10 µM [7]: < 0.01; solubility thermodynamic at 24 h [8]: < 1 µM
C#CCO[C@@H]1CCc2ccccc2[C@H]1NC(=O)[C@@H]1CCCN1C(=O)[C@@H](NC(=O)[C@H](C)NC)C(C)(C)C | 2190 nM | > 370 nM | IC50 [9]: 1310 nM; IC50 [10]: 290 nM
CN[C@@H](C)C(=O)N[C@H](C(=O)N1CCC[C@H]1C(=O)N[C@H]1c2ccccc2CC[C@@H]1OCC#CC#CCO[C@H]1CCc2ccccc2[C@@H]1NC(=O)[C@@H]1CCCN1C(=O)[C@@H](NC(=O)[C@H](C)NC)C(C)(C)C)C(C)(C)C | 0.3 nM | 0.6 nM | –
CN[C@@H](C)C(=O)N[C@H](C(=O)N1CCC[C@H]1C(=O)N[C@H]1c2ccccc2CC[C@H]1OCC#CC#CCO[C@@H]1CCc2ccccc2[C@@H]1NC(=O)[C@@H]1CCCN1C(=O)[C@@H](NC(=O)[C@H](C)NC)C(C)(C)C)C(C)(C)C | 0.1 nM | 0.2 nM | AUC [3]: 30 ng·h/mL; half-life [4]: 30 min; Vd [5]: 1.9 L/kg; clearance [6]: 111 mL/min/kg; solubility thermodynamic at 24 h [8]: > 1000 µM
CN[C@@H](C)C(=O)N[C@H](C(=O)N1CCC[C@H]1C(=O)N[C@H]1c2ccccc2C[C@H]1OCC#CC#CCO[C@@H]1Cc2ccccc2[C@@H]1NC(=O)[C@@H]1CCCN1C(=O)[C@@H](NC(=O)[C@H](C)NC)C1CCN(C(C)=O)CC1)C1CCN(C(C)=O)CC1 | 76 nM | > 370 nM | –
CN[C@@H](C)C(=O)N[C@H](C(=O)N1CCC[C@H]1C(=O)N[C@H]1c2ccccc2C[C@H]1OCC#CC#CCO[C@@H]1Cc2ccccc2[C@@H]1NC(=O)[C@@H]1CCCN1C(=O)[C@@H](NC(=O)[C@H](C)NC)C1CCN(CCO)CC1)C1CCN(CCO)CC1 | > 370 nM | > 370 nM | –
CN[C@@H](C)C(=O)N[C@H](C(=O)N1CCC[C@H]1C(=O)NC1(C(=O)NCC#CC#CCNC(=O)C2(NC(=O)[C@@H]3CCCN3C(=O)[C@@H](NC(=O)[C@H](C)NC)C3CCCCC3)Cc3ccccc3C2)Cc2ccccc2C1)C1CCCCC1 | 13 nM | 5 nM | –
CN[C@@H](C)C(=O)N[C@@H](CCCCN)C(=O)N1CCC[C@H]1C(=O)N[C@H]1c2ccccc2C[C@H]1OCC#CC#CCO[C@@H]1Cc2ccccc2[C@@H]1NC(=O)[C@@H]1CCCN1C(=O)[C@H](CCCCN)NC(=O)[C@H](C)NC | > 370 nM | > 370 nM | –
CN[C@@H](C)C(=O)N[C@H](C(=O)N1CCC[C@H]1C(=O)N[C@H]1c2ccccc2C[C@H]1NC(=O)c1ccc(-c2ccc(C(=O)N[C@@H]3Cc4ccccc4[C@@H]3NC(=O)[C@@H]3CCCN3C(=O)[C@@H](NC(=O)[C@H](C)NC)C3CCCCC3)cc2)cc1)C1CCCCC1 | 0.6 nM | 15 nM | inhibition [10]: Active
CN[C@@H](C)C(=O)N[C@H](C(=O)N1CCC[C@H]1C(=O)N[C@@H]1c2ccccc2CC[C@H]1OCC#CC#CCO[C@@H]1CCc2ccccc2[C@H]1NC(=O)[C@@H]1CCCN1C(=O)[C@@H](NC(=O)[C@H](C)NC)C(C)(C)C)C(C)(C)C | 61 nM | 2 nM | –
CN[C@@H](C)C(=O)N[C@H](C(=O)N1CC=C[C@H]1C(=O)N[C@H]1c2ccccc2C[C@H]1OCC#CC#CCO[C@@H]1Cc2ccccc2[C@@H]1NC(=O)[C@@H]1C=CCN1C(=O)[C@@H](NC(=O)[C@H](C)NC)C1CCCCC1)C1CCCCC1 | 0.1 nM | 0.3 nM | fraction unbound at 10 µM [7]: 0.029; solubility thermodynamic at 24 h [8]: 77 µM (≈ 77.9 µg/mL)
C#CCO[C@H]1CCc2ccccc2[C@@H]1NC(=O)[C@@H]1CCCN1C(=O)[C@@H](NC(=O)[C@H](C)NC)C(C)(C)C | 45 nM | 10 nM | IC50 [9]: 95 nM; IC50 [10]: 14 nM
C#CCO[C@H]1CCc2ccccc2[C@H]1NC(=O)[C@@H]1CCCN1C(=O)[C@@H](NC(=O)[C@H](C)NC)C(C)(C)C | 192 nM | 126 nM | IC50 [9]: 600 nM; IC50 [10]: 40 nM
C#CCO[C@@H]1CCc2ccccc2[C@@H]1NC(=O)[C@@H]1CCCN1C(=O)[C@@H](NC(=O)[C@H](C)NC)C(C)(C)C | 16 nM | 4 nM | IC50 [9]: 19 nM; IC50 [10]: 10 nM
CN[C@@H](C)C(=O)N[C@H](C(=O)N1CCC[C@H]1C(=O)N[C@H]1c2ccccc2C[C@H]1OCC#CC#CCO[C@@H]1Cc2ccccc2[C@@H]1NC(=O)[C@@H]1CCCN1C(=O)[C@@H](NC(=O)[C@H](C)NC)C(C)C)C(C)C | 0.4 nM | 2 nM | AUC [3]: 76 ng·h/mL; half-life [4]: 96 min; Vd [5]: 2.3 L/kg; clearance [6]: 44 mL/min/kg
CN[C@@H](C)C(=O)N[C@H](C(=O)N1CSC[C@H]1C(=O)N[C@H]1c2ccccc2C[C@H]1OCC#CC#CCO[C@@H]1Cc2ccccc2[C@@H]1NC(=O)[C@@H]1CSCN1C(=O)[C@@H](NC(=O)[C@H](C)NC)C1CCCCC1)C1CCCCC1 | 0.1 nM | 0.2 nM | fraction unbound at 10 µM [7]: 0.011; solubility thermodynamic at 24 h [8]: < 1 µM
CN[C@@H](C)C(=O)N[C@H](C(=O)N1CCC[C@H]1C(=O)N[C@H]1c2ccccc2C[C@H]1NC(=O)CCCCCCCCC(=O)N[C@@H]1Cc2ccccc2[C@@H]1NC(=O)[C@@H]1CCCN1C(=O)[C@@H](NC(=O)[C@H](C)NC)C1CCCCC1)C1CCCCC1 | 0.2 nM | 3 nM | inhibition [10]: Active
